In brackets after ≈: the same amount, converted by molar mass. Activity calls are given as the source filed them. The rule behind the calls is not given here.
Key:
[1] = molecular target: T1, Inhibitor of nuclear factor kappa-B kinase subunit beta (Homo sapiens, UniProt O14920); assay: Inhibition of IKK2 in presence of 1 uM ATP
T1 sequence (O14920 whole entry): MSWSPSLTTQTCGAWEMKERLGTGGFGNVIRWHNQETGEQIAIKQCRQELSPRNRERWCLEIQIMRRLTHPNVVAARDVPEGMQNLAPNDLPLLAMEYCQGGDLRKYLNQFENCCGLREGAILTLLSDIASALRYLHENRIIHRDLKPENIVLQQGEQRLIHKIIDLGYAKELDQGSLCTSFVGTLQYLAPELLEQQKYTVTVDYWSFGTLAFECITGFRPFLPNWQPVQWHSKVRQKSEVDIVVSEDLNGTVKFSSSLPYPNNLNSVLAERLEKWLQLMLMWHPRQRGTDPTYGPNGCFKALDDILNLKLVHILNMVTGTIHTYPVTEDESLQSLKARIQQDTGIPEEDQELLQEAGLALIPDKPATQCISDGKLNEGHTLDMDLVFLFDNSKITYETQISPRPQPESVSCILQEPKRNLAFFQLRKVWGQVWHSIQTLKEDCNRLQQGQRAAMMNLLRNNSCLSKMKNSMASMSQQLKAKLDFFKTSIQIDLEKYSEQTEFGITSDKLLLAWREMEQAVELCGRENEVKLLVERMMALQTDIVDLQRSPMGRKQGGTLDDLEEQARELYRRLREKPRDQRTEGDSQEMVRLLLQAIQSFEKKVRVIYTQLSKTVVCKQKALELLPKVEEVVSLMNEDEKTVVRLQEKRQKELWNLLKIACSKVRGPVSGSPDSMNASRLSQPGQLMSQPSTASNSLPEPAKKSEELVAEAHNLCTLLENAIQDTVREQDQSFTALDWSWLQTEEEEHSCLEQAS

[2] = molecular target: T2, Inhibitor of nuclear factor kappa-B kinase subunit alpha (Homo sapiens, UniProt O15111); assay: Inhibition of IKK1 in presence of 1 uM ATP
T2 sequence (O15111 whole entry): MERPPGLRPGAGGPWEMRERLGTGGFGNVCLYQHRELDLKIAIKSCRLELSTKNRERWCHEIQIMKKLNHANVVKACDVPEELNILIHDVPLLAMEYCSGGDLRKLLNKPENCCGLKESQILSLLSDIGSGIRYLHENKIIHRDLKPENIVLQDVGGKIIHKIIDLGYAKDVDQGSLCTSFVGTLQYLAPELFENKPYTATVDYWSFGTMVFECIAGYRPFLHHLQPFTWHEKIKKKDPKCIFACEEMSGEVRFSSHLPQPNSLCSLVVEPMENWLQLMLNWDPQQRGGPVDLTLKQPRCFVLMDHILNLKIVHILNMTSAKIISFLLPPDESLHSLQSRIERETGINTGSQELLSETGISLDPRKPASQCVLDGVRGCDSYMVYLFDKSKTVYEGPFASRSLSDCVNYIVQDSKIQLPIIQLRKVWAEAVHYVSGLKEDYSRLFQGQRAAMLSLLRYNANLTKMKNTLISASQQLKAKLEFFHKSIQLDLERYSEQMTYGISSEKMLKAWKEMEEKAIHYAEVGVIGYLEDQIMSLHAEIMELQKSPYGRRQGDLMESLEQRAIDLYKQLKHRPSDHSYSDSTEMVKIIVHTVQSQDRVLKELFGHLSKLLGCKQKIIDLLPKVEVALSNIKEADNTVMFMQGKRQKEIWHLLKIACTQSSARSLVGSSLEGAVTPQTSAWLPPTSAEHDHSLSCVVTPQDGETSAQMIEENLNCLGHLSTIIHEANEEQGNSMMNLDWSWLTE

Blood [3] = assay: Inhibition of LPS-stimulated TNFalpha production in human Whole blood; assay type: functional, tissue-based
[4] = Oral bioavailability in rat at 1 mg/kg; assay type: ADME, organism-based; settings: in vivo
Procedure, shortened: (§1)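 Rat pharmacokinetics: 1 mg/kg given IV (n = 2) or orally (n = 1); clearance derived from the IV arm.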

[5] = Clearance in rat at 1 mg/kg, iv; assay type: ADME, organism-based; parameters: dose 1 mg/kg, route intravenous; settings: in vivo; procedure, shortened: as §1
[6] = Half life in rat at 1 mg/kg, iv; assay type: ADME, organism-based; parameters: dose 1 mg/kg, route intravenous; settings: in vivo; procedure, shortened: as §1
[7] = molecular target: T1, Inhibitor of nuclear factor kappa-B kinase subunit beta; assay: Inhibition of IKK2 in human A549 cells assessed as inhibition of TNFalpha-induced NFKB activation; assay type: cell-based
Albumin = Albumin (Homo sapiens, UniProt P02768); assay: Binding affinity to human serum albumin; assay type: ADME; settings: isolated protein
[8] = Fraction unbound in human plasma; assay type: ADME, cell-free
Hepatocyte [9] = assay: Intrinsic clearance in human hepatocytes; assay type: ADME, cell-based, Liver
Cytochrome P450 2C9 = Cytochrome P450 2C9 (Homo sapiens, UniProt P11712); assay: inhibition of CYP2C9; assay type: ADME
Rattus norvegicus [10] = assay: Antiinflammatory activity in Lewis rat assessed as inhibition of LPS-induced neutrophil lung infiltration at 30 umol/kg, po administered 30 mins before LPS challenge relative to vehicle-treated control; assay type: functional, organism-based
Procedure, shortened: (§2)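 Male Lewis rats (n = 4 per group, vehicle included) dosed orally at 10, 30 and 100 µmol/kg in 2% DMSO/0.5% methylcellulose with NaOH, 30 min before 20 min exposure to aerosolized 0.1 mg/ml E. coli 026:B6 LPS. Neutrophils in BAL fluid counted 4 h post-LPS by differential (Diff-Quick) and haemocytometer counts. Results given as % inhibition versus vehicle, ED50 derived; ANOVA with Dunnett's test.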

Rattus norvegicus [11] = assay: Antiinflammatory activity in po dosed Lewis rat assessed as inhibition of LPS-induced neutrophil lung infiltration compound administered 30 mins before LPS challenge relative to vehicle-treated control; assay type: functional; procedure, shortened: as §2
[12] = molecular target: Voltage-gated inwardly rectifying potassium channel KCNH2 (Homo sapiens, UniProt Q12809); assay: Inhibition of human ERG
Hepatocyte [13] = assay: Intrinsic clearance in rat hepatocytes; assay type: ADME, cell-based, Liver
[14] = Aqueous solubility of the compound; assay type: physicochemical; settings: aqueous solution
[15] = Plasma protein binding in human; assay type: ADME, cell-free; settings: read-out: PPB (converted)
Cytochrome P450 2D6 = Cytochrome P450 2D6 (Homo sapiens, UniProt P10635); assay: inhibition of CYP2D6; assay type: ADME
[16] = Plasma protein binding in rat; assay type: ADME, cell-free; settings: read-out: PPB (converted)
Cytochrome P450 3A4 = Cytochrome P450 3A4 (Homo sapiens, UniProt P08684); assay: inhibition of CYP3A4; assay type: ADME
Cytochrome P450 1A2 = molecular target: T3, Cytochrome P450 1A2 (Homo sapiens, UniProt P05177); assay: inhibition of CYP1A2; assay type: ADME
T3 sequence (P05177 whole entry): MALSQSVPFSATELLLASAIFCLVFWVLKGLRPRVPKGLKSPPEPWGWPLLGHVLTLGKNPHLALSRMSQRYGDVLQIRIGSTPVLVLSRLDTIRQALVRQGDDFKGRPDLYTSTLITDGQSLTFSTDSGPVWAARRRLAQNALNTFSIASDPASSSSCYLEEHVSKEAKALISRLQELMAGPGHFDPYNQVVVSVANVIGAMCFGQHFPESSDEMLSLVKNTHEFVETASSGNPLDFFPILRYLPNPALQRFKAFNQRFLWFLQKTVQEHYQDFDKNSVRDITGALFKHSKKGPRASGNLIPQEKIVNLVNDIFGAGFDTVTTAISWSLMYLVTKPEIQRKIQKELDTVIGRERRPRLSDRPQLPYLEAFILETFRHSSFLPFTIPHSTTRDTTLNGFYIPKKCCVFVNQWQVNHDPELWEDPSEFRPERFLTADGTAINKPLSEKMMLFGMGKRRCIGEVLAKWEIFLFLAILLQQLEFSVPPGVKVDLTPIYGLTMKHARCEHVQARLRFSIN

Blood [17] = assay: Inhibition of LPS-stimulated TNFalpha production in rat Whole blood; assay type: functional, tissue-based
[18] = Volume of distribution in rat; assay type: ADME, organism-based; settings: in vivo; procedure, shortened: as §1

Cytochrome P450 3A4, sequence (P08684 whole entry): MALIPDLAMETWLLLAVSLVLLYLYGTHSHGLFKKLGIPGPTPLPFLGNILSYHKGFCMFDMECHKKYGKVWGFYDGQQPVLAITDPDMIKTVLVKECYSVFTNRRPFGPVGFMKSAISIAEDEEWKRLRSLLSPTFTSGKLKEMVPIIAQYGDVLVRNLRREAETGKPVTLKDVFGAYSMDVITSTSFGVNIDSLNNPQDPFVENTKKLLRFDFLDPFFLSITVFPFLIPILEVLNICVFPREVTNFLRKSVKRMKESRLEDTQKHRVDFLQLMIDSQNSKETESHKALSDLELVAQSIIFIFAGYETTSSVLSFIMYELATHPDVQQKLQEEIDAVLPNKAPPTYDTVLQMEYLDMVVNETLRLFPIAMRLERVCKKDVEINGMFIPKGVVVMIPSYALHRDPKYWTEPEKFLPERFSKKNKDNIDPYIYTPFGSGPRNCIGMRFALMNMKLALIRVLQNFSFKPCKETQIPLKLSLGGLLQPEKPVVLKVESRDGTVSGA
Voltage-gated inwardly rectifying potassium channel KCNH2, sequence (Q12809 whole entry): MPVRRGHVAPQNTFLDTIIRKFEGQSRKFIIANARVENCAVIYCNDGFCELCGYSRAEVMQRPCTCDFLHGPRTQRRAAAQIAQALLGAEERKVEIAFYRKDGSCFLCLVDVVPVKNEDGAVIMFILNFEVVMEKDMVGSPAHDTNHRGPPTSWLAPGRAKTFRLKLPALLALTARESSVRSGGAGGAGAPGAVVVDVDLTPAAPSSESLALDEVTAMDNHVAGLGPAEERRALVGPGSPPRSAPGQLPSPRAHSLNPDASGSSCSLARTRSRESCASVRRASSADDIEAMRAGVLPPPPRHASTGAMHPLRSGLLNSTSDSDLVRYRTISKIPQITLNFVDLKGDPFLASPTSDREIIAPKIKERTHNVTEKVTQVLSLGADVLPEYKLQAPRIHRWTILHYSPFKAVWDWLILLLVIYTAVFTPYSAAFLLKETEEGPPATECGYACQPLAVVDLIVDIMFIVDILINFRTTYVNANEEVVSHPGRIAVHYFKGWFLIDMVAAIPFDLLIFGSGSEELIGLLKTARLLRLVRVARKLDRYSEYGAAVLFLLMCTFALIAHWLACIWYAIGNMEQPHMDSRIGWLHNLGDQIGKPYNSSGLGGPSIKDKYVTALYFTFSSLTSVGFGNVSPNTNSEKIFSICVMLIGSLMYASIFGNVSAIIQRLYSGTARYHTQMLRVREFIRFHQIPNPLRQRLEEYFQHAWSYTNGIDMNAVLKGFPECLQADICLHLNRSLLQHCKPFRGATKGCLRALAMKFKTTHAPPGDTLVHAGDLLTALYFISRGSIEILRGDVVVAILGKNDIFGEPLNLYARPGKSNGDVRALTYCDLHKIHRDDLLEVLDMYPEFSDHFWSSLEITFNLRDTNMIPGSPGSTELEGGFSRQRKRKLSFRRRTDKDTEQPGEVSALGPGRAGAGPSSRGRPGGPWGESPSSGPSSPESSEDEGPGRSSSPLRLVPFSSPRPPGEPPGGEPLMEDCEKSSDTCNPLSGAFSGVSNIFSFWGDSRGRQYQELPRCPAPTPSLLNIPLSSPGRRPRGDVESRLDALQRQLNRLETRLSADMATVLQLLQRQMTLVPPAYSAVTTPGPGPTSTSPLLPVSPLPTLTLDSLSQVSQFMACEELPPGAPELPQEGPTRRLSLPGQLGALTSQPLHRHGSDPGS
Albumin, sequence (P02768 whole entry): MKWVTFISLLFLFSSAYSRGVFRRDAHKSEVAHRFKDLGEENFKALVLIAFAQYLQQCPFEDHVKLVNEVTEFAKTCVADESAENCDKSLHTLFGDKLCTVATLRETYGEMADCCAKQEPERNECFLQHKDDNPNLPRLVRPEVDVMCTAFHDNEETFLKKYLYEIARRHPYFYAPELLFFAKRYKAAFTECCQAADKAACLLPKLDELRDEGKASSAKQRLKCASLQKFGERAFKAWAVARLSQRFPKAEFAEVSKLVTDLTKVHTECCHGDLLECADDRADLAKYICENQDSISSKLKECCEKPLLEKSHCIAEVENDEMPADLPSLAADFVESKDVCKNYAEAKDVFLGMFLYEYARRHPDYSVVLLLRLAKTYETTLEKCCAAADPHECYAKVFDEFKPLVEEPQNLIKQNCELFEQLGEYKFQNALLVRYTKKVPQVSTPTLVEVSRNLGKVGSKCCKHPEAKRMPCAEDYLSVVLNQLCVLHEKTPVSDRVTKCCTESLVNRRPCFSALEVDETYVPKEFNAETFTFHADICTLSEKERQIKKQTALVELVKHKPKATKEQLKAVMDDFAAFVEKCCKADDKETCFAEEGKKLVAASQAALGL
Cytochrome P450 2C9, sequence (P11712 whole entry): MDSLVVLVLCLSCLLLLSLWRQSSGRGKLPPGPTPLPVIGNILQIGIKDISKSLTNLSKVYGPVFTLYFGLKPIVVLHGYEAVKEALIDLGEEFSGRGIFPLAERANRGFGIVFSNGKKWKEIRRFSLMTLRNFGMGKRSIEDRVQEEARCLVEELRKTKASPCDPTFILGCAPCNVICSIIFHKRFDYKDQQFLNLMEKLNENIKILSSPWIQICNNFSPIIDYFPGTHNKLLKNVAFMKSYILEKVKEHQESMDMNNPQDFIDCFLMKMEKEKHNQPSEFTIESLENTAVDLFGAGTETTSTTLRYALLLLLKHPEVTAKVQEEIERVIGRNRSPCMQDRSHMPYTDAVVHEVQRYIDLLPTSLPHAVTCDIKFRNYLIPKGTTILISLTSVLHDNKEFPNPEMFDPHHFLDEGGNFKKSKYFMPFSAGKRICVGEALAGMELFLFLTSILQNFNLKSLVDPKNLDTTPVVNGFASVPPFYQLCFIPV
Cytochrome P450 2D6, sequence (P10635 whole entry): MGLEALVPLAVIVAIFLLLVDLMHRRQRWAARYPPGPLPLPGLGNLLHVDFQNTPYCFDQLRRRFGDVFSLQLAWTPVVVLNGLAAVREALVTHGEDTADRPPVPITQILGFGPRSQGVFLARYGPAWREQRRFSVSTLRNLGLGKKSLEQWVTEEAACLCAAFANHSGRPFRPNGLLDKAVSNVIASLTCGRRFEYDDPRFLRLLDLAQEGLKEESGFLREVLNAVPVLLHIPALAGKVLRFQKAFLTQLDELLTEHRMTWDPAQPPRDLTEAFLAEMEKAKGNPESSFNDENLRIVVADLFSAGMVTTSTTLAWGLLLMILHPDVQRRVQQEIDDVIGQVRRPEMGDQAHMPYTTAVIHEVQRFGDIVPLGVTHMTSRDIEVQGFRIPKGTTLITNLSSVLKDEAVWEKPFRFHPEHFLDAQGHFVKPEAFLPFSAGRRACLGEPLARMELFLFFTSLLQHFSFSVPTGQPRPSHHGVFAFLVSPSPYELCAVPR

| Compound | IC50 [1] [nM] | IC50 [2] [nM] | IC50 (Blood [3]) [nM] | further results |
| --- | --- | --- | --- | --- |
| Cc1cc2c(-c3ccc(S(=O)(=O)NC4CCS(=O)(=O)CC4)nc3)ccnc2[nH]1 | 12.6 | 7.94 | 398 | – |
| Cc1cc2c(-c3ccc(S(=O)(=O)NC4CCS(=O)(=O)CC4)cn3)ccnc2[nH]1 | 79.4 | 79.4 | 1000 | – |
| Cc1cc2c(-c3ccc(S(=O)(=O)NCC(C)(C)O)cc3)ccnc2[nH]1 | 10 | 200 | 1000 | bioavailability [4]: 32%; clearance [5]: 70 mL/min/kg; half-life [6]: 36 min |
| Cc1cc2c(-c3ncc(S(=O)(=O)NC4CCS(=O)(=O)CC4)cn3)ccnc2[nH]1 | 794 | 158 | 3160 | – |
| O=S1(=O)CCC(NS(=O)(=O)c2ccc(-c3ccnc4[nH]c(Cn5ccnn5)cc34)cc2)CC1 | 15.8 | 50.1 | 1260 | – |
| CC(C)(C)c1cc2c(-c3ccc(S(=O)(=O)NCCO)cc3)ccnc2[nH]1 | 20 | 794 | 1000 | – |
| Cc1cc2c(-c3ccc(S(=O)(=O)N(C)CCO)cc3)ccnc2[nH]1 | – | – | 3160 | IC50 [7]: 794 nM; Activity (Albumin): 91% |
| CN(C)Cc1cc2c(-c3ccc(S(=O)(=O)NC4CCS(=O)(=O)CC4)cc3)ccnc2[nH]1 | 20 | 100 | 1260 | – |
| O=S(=O)(NCCO)c1ccc(-c2ccnc3[nH]c(C(F)(F)F)cc23)cc1 | 15.8 | 200 | 2510 | – |
| O=S(=O)(NCCO)c1ccc(-c2ccnc3[nH]c(C4CC4)cc23)cc1 | 7.94 | 200 | 1260 | IC50 [7]: 200 nM; fraction unbound [8]: 0.07; bioavailability [4]: 49%; CLH (Hepatocyte [9]): < 1 mL/min/g; clearance [5]: 13 mL/min/kg; half-life [6]: 36 min; IC50 (Cytochrome P450 2C9): 7000 nM; inhibition (Rattus norvegicus [10]): Active; ED50 (Rattus norvegicus [11]): 28.2 µmol/kg; inhibition (Rattus norvegicus [11]): Dose-dependent effect; IC50 [12]: > 50100 nM; CLH (Hepatocyte [13]): < 1 mL/min/g; solubility [14]: 64 µM (≈ 22.9 µg/mL); fraction unbound [15]: 0.066; IC50 (Cytochrome P450 2D6): > 10000 nM; fraction unbound [16]: 0.024; IC50 (Cytochrome P450 3A4): > 10000 nM; IC50 (Cytochrome P450 1A2): > 10000 nM; IC50 (Blood [17]): 6310 nM; Vd [18]: 0.6 L/kg |
| C[C@@H](CO)NS(=O)(=O)c1ccc(-c2ccnc3[nH]c(C(F)(F)F)cc23)cc1 | 20 | 316 | 1260 | bioavailability [4]: 83%; clearance [5]: 7 mL/min/kg; half-life [6]: 192 min |
| CC(C)(O)CNS(=O)(=O)c1ccc(-c2ccnc3[nH]c(C4CC4)cc23)cc1 | 6.31 | 316 | 1000 | bioavailability [4]: 100%; clearance [5]: 14 mL/min/kg; half-life [6]: 42 min |
| O=S1(=O)CCC(NS(=O)(=O)c2ccc(-c3ccnc4[nH]c(C5CCNCC5)cc34)cc2)CC1 | 15.8 | 31.6 | 631 | – |
| CCc1cc2c(-c3ccc(S(=O)(=O)NC4CCS(=O)(=O)CC4)cc3)ccnc2[nH]1 | 5.01 | 6.31 | 398 | – |
| CC(C)c1cc2c(-c3ccc(S(=O)(=O)NC4CCS(=O)(=O)CC4)cc3)ccnc2[nH]1 | 6.31 | 6.31 | 251 | – |
| C[C@@H](CO)NS(=O)(=O)c1ccc(-c2ccnc3[nH]c(C4CC4)cc23)cc1 | 7.94 | 251 | 501 | bioavailability [4]: 29%; clearance [5]: 15 mL/min/kg; half-life [6]: 54 min |
| Cc1cc2c(-c3ccc(S(=O)(=O)NCCO)cc3)ccnc2[nH]1 | – | – | 2510 | – |
| Cc1cc2c(-c3ccc(S(=O)(=O)NC4CCS(=O)(=O)CC4)cc3)ccnc2[nH]1 | – | – | 398 | – |
| CC(C)c1cc2c(-c3ccc(S(=O)(=O)NCCO)cc3)ccnc2[nH]1 | 7.94 | 398 | 1580 | bioavailability [4]: 18%; clearance [5]: 39 mL/min/kg; half-life [6]: 27 min; Vd [18]: 0.8 L/kg |
| O=S1(=O)CCC(NS(=O)(=O)c2ccc(-c3ccnc4[nH]c(C5CC5)cc34)cc2)CC1 | 3.98 | 6.31 | 251 | – |
| CC(C)(C)c1cc2c(-c3ccc(S(=O)(=O)NC4CCS(=O)(=O)CC4)cc3)ccnc2[nH]1 | 7.94 | 25.1 | 631 | – |
